{"data": "Assay results gathered from unrelated publications", "target": "Homeodomain-interacting protein kinase 1 (HIPK1, Homo sapiens, UniProt Q86Z02)", "read-out": "enzyme activity", "action": "inhibitor", "note": "Compare with care: the assays were run in different laboratories."}
{"Structure (SMILES)": "CC(C)(C)c1nc2c(s1)c1nc(N)ncc1c1ccc(NS(=O)(=O)c3c(F)cccc3F)c(F)c12", "technique": "radiometric", "tested at": "1 µM", "remaining activity": "81%"}
{"Structure (SMILES)": "Cc1ccc(C(=O)Nc2ccc(CN3CCN(C)CC3)c(C(F)(F)F)c2)cc1C#Cc1cnc2cccnn12", "tested at": "23.5 nM", "remaining activity": "86%"}
{"Structure (SMILES)": "O=C(Nc1cnn(-c2csc(C(=O)NC3COC3)c2)c1)Nc1ccccc1Cl", "tested at": "5 µM", "remaining activity": "96.3%"}
{"Structure (SMILES)": "CC(C)(C)c1nc(-c2cccc(NS(=O)(=O)c3c(F)cccc3F)c2F)c(-c2ccnc(N)n2)s1", "technique": "radiometric", "tested at": "1 µM", "remaining activity": "87%"}
{"Structure (SMILES)": "COc1cc(Cl)c(C(=O)N[C@@H](CN[C@H]2CC[C@@H](N)CC2)Cc2ccc(C#N)cc2)cc1-c1ccc(CN[C@H](C)c2ccc(C)cc2)o1", "tested at": "1 µM", "remaining activity": "101%"}
{"Structure (SMILES)": "O=C(Nc1cnn(-c2csc(C(=O)NC3COC3)c2)c1)Nc1c(F)cccc1Cl", "tested at": "5 µM", "remaining activity": "91.7%"}
{"Structure (SMILES)": "O=C(O)c1ccc2c(c1)nc(Nc1cccc(F)c1)c1ccncc12", "technique": "radiometric", "tested at": "1 µM", "remaining activity": "6%"}
{"Structure (SMILES)": "CCCOc1ccc(OC)c(F)c1C(=O)c1ccc(C(=O)N[C@@H]2CNC[C@H]2NC(=O)c2ccc3[nH]ncc3c2)cc1", "tested at": "10 µM", "remaining activity": "97%"}
{"Structure (SMILES)": "Oc1cccc(-c2nc(N3CCOCC3)c3oc4ncccc4c3n2)c1", "tested at": "10 µM", "remaining activity": "63%"}
{"Structure (SMILES)": "O=C(O)c1ccc2c(c1)nc(Nc1ccccc1Cl)c1ncncc12", "technique": "radiometric", "tested at": "1 µM", "remaining activity": "13%"}
{"Structure (SMILES)": "CCN(CC)c1ccc(C2=NNC(=O)CC2C)cc1[N+](=O)[O-] (stereo not shown)", "tested at": "10 µM", "remaining activity": "132%"}
{"Structure (SMILES)": "O=C(O)c1ccc2c(c1)nc(NCCc1cccc(F)c1)c1ncncc12", "technique": "radiometric", "tested at": "1 µM", "remaining activity": "15%"}
{"Structure (SMILES)": "COc1cc(Nc2cnc(C#N)c(O[C@H](C)CN(C)C)n2)ncc1-c1cnn(C)c1", "technique": "radiometric", "tested at": "10 µM", "remaining activity": "107%"}
{"Structure (SMILES)": "N#Cc1cccc(Nc2nc3cc(C(=O)O)ccc3c3cnccc23)c1", "technique": "radiometric", "tested at": "1 µM", "remaining activity": "5%"}
{"Structure (SMILES)": "Cn1c(=O)n(-c2ccc(C(C)(C)C#N)cc2)c2c3cc(-c4cnc5ccccc5c4)ccc3ncc21", "tested at": "10 µM", "remaining activity": "89%"}
{"Structure (SMILES)": "O=C(O)c1ccc2c(c1)nc(NCc1ccccc1)c1ncncc12", "technique": "radiometric", "tested at": "1 µM", "remaining activity": "70%"}
{"Structure (SMILES)": "Cc1cnc(NC2CCOCC2)nc1-n1cnc(C(=O)NC(CN)c2cc(F)cc(Cl)c2)c1 (stereo not shown)", "technique": "radiometric", "tested at": "1 µM", "remaining activity": "87%"}
{"Structure (SMILES)": "O=C(O)c1ccc2c(c1)nc(Nc1ccc(Cl)cc1)c1ncncc12", "technique": "radiometric", "tested at": "1 µM", "remaining activity": "4%"}
{"Structure (SMILES)": "CC(C)(O)[C@H]1CC[C@H](Nc2ccc3ncc(-c4cccc(C(F)(F)F)c4)n3n2)CC1", "tested at": "1 µM", "remaining activity": "83.9%"}
